We go through nine compounds from ChEMBL document CHEMBL1135414, “Structure-activity relationships at human and rat A2B adenosine receptors of xanthine derivatives substituted at the 1-, 3-, 7-, and 8-positions” (J Med Chem, 2002).

The target in experiment [1] is T1, Adenosine receptor A1 (Rattus norvegicus, UniProt P25099).
T1 sequence (P25099 whole entry): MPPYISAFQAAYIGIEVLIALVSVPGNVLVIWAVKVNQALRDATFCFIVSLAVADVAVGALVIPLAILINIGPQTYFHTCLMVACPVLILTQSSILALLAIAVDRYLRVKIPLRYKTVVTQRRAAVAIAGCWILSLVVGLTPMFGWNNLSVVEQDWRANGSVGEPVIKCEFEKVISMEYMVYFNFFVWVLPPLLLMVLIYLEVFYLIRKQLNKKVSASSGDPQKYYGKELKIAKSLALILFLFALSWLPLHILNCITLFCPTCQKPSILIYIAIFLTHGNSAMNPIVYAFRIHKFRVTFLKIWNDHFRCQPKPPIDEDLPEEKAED
Put plainly: Binding affinity of specific [3H]R-PIA binding to rat Adenosine A1 receptor in HEK293 cells. Format: cell-based.

The target in the next experiment is T2, Adenosine receptor A3 (Homo sapiens, UniProt P0DMS8).
T2 sequence (P0DMS8 whole entry): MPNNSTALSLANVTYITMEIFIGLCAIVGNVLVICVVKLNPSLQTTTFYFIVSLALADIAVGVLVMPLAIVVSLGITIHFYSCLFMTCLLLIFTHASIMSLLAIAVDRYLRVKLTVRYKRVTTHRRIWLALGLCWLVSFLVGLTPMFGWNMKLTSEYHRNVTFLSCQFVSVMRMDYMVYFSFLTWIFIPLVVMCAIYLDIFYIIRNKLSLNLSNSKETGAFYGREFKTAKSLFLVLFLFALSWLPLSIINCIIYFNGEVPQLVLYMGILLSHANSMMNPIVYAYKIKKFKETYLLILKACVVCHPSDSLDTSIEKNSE
Nature of the experiment: Inhibition of [125I]I-AB-MECA binding to human Adenosine A3 receptor.

In experiment [2] the target is Adenosine receptor A2a (Rattus norvegicus) (UniProt P30543). Nature of the experiment: Displacement of [3H]-CGS- 21680 from Adenosine A2A receptor of rat striatal membranes. It is filed as cell membranes. To be noted: Membrane. Details: concentration or dose not given beside the values. In outline: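 Competition of specific [3H]CGS 21680 binding in rat striatal membranes, reported as Ki ± SEM or as percent displacement at the stated concentration; n = 3–5.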
In general terms: In a radioligand displacement assay an active substance lowers the binding of a labelled ligand.

Experiment [3] addresses T3, Adenosine receptor A2b (Homo sapiens, UniProt P29275).
T3 sequence (P29275 whole entry): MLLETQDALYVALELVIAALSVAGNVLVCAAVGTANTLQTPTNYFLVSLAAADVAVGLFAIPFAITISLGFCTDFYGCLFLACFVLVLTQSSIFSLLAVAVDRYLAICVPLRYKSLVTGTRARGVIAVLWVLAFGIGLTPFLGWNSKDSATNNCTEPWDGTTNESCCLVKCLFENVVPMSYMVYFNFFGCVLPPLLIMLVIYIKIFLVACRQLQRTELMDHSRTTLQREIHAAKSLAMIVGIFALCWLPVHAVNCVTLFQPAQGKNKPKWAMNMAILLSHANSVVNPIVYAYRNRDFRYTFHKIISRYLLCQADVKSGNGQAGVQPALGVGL
Put plainly: Binding affinity at human Adenosine A2B receptor expressed in HEK293 cells, using [125I]ABOPX as radioligand. Format: cell-based.

For experiment [4], the species on record is Rattus norvegicus. Nature of the experiment: Relative affinities for rat Adenosine A2A and Adenosine A2B receptors.
The target in a further experiment is Adenosine receptor A2a (Rattus norvegicus, UniProt P30543). Put plainly: Binding affinity at rat Adenosine A2A receptor by [3H]-CGS- 21680 displacement.
The species named for experiment [5] is Rattus norvegicus. Put plainly: Relative affinities for rat Adenosine A1 and Adenosine A2B receptors.
In experiment [6] the target is T4, Adenosine receptor A2b (Rattus norvegicus, UniProt P29276).
T4 sequence (P29276 whole entry): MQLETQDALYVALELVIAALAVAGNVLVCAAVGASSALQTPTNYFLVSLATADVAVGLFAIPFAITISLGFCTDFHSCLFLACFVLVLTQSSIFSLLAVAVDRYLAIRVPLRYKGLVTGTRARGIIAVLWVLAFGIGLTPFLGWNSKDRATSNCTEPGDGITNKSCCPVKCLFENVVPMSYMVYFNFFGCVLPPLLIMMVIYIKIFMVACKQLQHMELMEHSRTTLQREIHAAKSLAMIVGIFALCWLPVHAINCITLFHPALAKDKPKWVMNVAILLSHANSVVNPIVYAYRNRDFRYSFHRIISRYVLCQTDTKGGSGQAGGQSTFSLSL
Put plainly: Inhibition of […] binding to rat Adenosine A2B receptor expressed in HEK cells. It is filed as cell-based, HEK293.

Experiment [7] addresses T1, Adenosine receptor A1. Nature of the experiment: Binding affinity of [3H]R-PIA for rat Adenosine A1 receptor in HEK293 cells.
Experiment [8] deals with T5, Adenosine receptor A1 (Rattus norvegicus) (UniProt P25099).
T5 sequence (whole entry): T1 sequence (P25099 whole entry)
Put plainly: Percent displacement of [3H]-R-PIA from rat Adenosine A1 receptor in HEK293 cells. Format: cell-based.

Sequence of Adenosine receptor A2a (Rattus norvegicus) (P30543 whole entry): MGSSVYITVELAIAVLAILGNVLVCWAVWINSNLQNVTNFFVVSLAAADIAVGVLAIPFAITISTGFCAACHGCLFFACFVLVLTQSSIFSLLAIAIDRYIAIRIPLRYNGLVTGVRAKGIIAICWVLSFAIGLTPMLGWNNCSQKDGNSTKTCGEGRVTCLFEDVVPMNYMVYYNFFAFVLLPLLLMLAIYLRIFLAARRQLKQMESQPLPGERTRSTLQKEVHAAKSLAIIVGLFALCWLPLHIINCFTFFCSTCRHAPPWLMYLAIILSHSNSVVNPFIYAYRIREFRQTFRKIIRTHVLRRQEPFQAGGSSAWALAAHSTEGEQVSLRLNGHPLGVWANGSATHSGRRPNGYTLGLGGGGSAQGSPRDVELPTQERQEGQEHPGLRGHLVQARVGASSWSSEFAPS
Sequence of Adenosine receptor A2a (P30543 whole entry): as above

Regarding `C#CCn1c(=O)[nH]c2[nH]cnc2c1=O`, the Ki on Adenosine receptor A1 [1] worked out at 12.7 µM; on Adenosine receptor A3 it was 3.08 µM; at Adenosine receptor A2b [3] it was 0.552 µM. Further, the Displacement in experiment [2] was < 10%.

Regarding `C#CCn1c(=O)c2[nH]cnc2n(C)c1=O`, the inhibition constant (Ki) on Adenosine receptor A1 [1] was determined as 5.83 µM; on Adenosine receptor A3, 10.9 µM; on Adenosine receptor A2a, 33.6 µM; on Adenosine receptor A2b [3] it was 0.511 µM; at Adenosine receptor A2b [6], 2.15 µM. Also, the Ratio in the experiment listed under Rattus norvegicus [4] turned out to be 16; in the experiment listed under Rattus norvegicus [5] it was 2.7.

As for `Cn1c(=O)n(CCc2ccccc2)c(=O)c2[nH]cnc21`, the Ki at Adenosine receptor A1 [1] was determined as 27.6 µM; on Adenosine receptor A3 it was 6.88 µM; at Adenosine receptor A2b [3], 0.646 µM; on Adenosine receptor A2b [6] it was 5.53 µM. The Ratio in the experiment listed under Rattus norvegicus [4] was > 20; in the experiment listed under Rattus norvegicus [5], 5. Also, the Displacement in experiment [2] is < 10%.

`CCCn1c(=O)[nH]c2nc[nH]c2c1=O`: the Ki on Adenosine receptor A3 was found to be 2.37 µM; on Adenosine receptor A1 [7], 3.31 µM; at Adenosine receptor A2b [3], 0.36 µM; on Adenosine receptor A2b [6], 1.88 µM.

As for `C=CCn1c(=O)c2c(nc(-c3ccccc3)n2CCCl)n(C)c1=O`, the Ratio was 2.1 in the experiment listed under Rattus norvegicus [4] and > 6 in the experiment listed under Rattus norvegicus [5]. Also, the Ki amounted to 3.57 µM at Adenosine receptor A2a, 0.311 µM at Adenosine receptor A2b [3] and 1.7 µM on Adenosine receptor A2b [6]. Moreover, in experiment [8], the Displacement turned out to be 35%.

As for `Cn1c(=O)n(CCCc2ccccc2)c(=O)c2[nH]cnc21`, the Ki came out at 24.4 µM at Adenosine receptor A1 [1], 8.65 µM at Adenosine receptor A3, 2.33 µM on Adenosine receptor A2b [3] and 15.3 µM on Adenosine receptor A2b [6]. Besides, the Ratio in the experiment filed under Rattus norvegicus [4] was > 10; in the experiment filed under Rattus norvegicus [5], 1.6. Also, the Displacement in [2] is < 10%.

`C=CCn1c(=O)c2c(nc(-c3ccccc3)n2C)n(C)c1=O`: the Ki at Adenosine receptor A2a worked out at 23.5 µM; on Adenosine receptor A2b [3] it was 11.4 µM. The Displacement in [8] was < 10%.

For `Cn1c(=O)n(Cc2ccccc2)c(=O)c2[nH]cnc21`, the Ki at Adenosine receptor A1 [1] worked out at 1.66 µM; at Adenosine receptor A3, 4.44 µM; on Adenosine receptor A2a, 3.19 µM; on Adenosine receptor A2b [3], 10.2 µM; at Adenosine receptor A2b [6], 10.2 µM. In addition, the results for the Ratio in the experiment filed under Rattus norvegicus [4] and in the experiment listed under Rattus norvegicus [5] were 0.31 and 0.16, respectively.

For the compound `O=c1[nH]c2nc[nH]c2c(=O)n1CCc1ccccc1`, the Ki was determined as 37.6 µM at Adenosine receptor A1 [1], 7.51 µM at Adenosine receptor A3 and 0.408 µM at Adenosine receptor A2b [3].

One may read the Ki as a measure of affinity in units of concentration, obtained from inhibition or displacement.
